Bioassay records: PubChem BioAssay, several laboratories
TPT1 inhibitor – Candida albicans TPT1 enzyme inhibitors, primary screen, biochemical, fluorescence polarization; inhibition, % at 5 µM; 300,000 compounds, 0.81% hits; recombinant caTPT1, FP RNA substrate dephosphorylation; tRNA 2'-phosphotransferase TPT1 (Candida albicans SC5314);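 active means inhibition above the mean of all tested compounds plus 3 SD, set per screening campaign, cut at about 24% in these data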;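 further: plate controls were DMSO alone for no effect and ferristatin control at 100 nM for full effect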
IDE cell activ – human IDE activators in live cells, primary screen, fluorescence polarization, HEK cells, FAbeta-B substrate. FAbeta-B cleavage; 0% vehicle, 100% cell-free pure enzyme wells. activation, % at 5.96 µM. Insulin-degrading enzyme (Homo sapiens), P14735. 340,000 compounds, 0.073% hits;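 active means activation above the mean of all tested compounds plus 3 SD, set per screening campaign, cut at about 17% in these data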
HNF4A DNA FP – change in binding of human HNF4A to DNA, primary screen, biochemical, fluorescence polarization, FITC-DNA; Hepatocyte nuclear factor 4-alpha (Homo sapiens), P41235; 1 h; activity change, % at 10 µM; 360,000 compounds, 0.3% hits; AID 1224865, 2016; in the data active means activity change above about 30%, passing the limit was not always enough
CSN deneddyl inh – inhibitors of CSN-mediated cullin deneddylation, primary screen, biochemical, fluorescence polarization, uHTS; COP9 signalosome complex subunit 5 (Homo sapiens), Q92905; Purified CSN, SCF-Nedd8-OG deneddylation; inhibition, % at 12.5 µM; 360,000 compounds, 0.38% hits;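 active means pattern-corrected inhibition above about 35%, with an unprinted fluorescence ratio check between 0.5 and 1.5, limit read from the data, passing the limit was not always enough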;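 further: 0% = enzyme with substrate and 100% = substrate without enzyme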
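Test system: Human Csn5 produced in HEK293T cells | Compound: 12.5 µM single point | Times: 90 min, room temperature | Signal: Fluorescence polarization readout | Read-out basis: % inhibition of substrate cleavage by Csn5 | Controls: no-enzyme wells high, enzyme-with-substrate wells low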
IDE inh – human IDE inhibitors in live cells, primary screen, fluorescence polarization, HEK cells, FAbetaB substrate | Insulin-degrading enzyme (Homo sapiens), P14735 | FAbetaB cleavage | inhibition, % at 5.59 µM | 320,000 compounds, 0.41% hits | AID 434962, 2010;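 active means percent inhibition above the average of all tested compounds plus 3 SD, set per screening campaign, cut at about 16% in these data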;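 further: IDE supplied by intact live HEK cells; FP after avidin binding of uncleaved biotin substrate so inhibition keeps polarization high; 0% = DMSO wells and 100% = 60 µM reference IDE inhibitor Ii1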
Rpn11 inh – Rpn11 (PSMD14) deubiquitinase inhibitors, primary screen, biochemical, fluorescence polarization, uHTS. calls only at 20 µM. 26S proteasome non-ATPase regulatory subunit 14 (Homo sapiens), O00487. human 26S proteasome, Ub4-pepOG fluorescence polarization; 20S core pre-blocked with epoxomicin. AID 588493, 2011. 360,000 compounds, 0.59% hits;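 active means inhibition at 20 µM, scaled to each plate's controls, above about 33%, limit read from the data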
TPT1 inh confirm – Candida albicans TPT1 inhibitors, confirmation, biochemical, fluorescence polarization, triplicate; shares compounds with TPT1 inhibitor; 2,400 compounds, 74% hits; recombinant caTPT1, RNase T1 coupled; inhibition, % at 5 µM;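 active means inhibition above the primary screen limit, the mean inhibition of all tested compounds plus 3 SD, cut at about 25% in these data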
RNase T1 inh – RNase T1 inhibitors, counter-screen for TPT1 inhibitor project, biochemical, fluorescence polarization | shares compounds with TPT1 inhibitor | RNase T1 cleavage, 1536-well | inhibition, % at 5 µM | 2,400 compounds, 83% hits;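 active means inhibition above the solvent-only control well mean plus 3 SD, limit set per screening run, cut at about 23% in these data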;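 further: plate controls were DMSO wells with enzyme for no effect and wells without RNase T1 for full effect; inhibitors block cleavage so intact labeled substrate keeps polarization high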
* hit, by the source's call; i = inactive; . = no result shown. Shown are actives, neighbours in structure and some others; about 1.7% of the full set was active somewhere.

SMILES	TPT1 inhibitor	IDE cell activ	HNF4A DNA FP	CSN deneddyl inh	IDE inh	Rpn11 inh	TPT1 inh confirm	RNase T1 inh
CCN(CC)c1ccc(C=C2C(=O)OC3(CCCC3)OC2=O)cc1	29*	2	0	10	-4	i	140*	142*
COc1ccccc1COC(=O)N/C=C/c1ccco1	42*	2	17	-2	2	i	20	25*
Fc1ccc(-c2nc3c(Cl)cc(C(F)(F)F)cn3c2Cc2ccsc2)cc1	.	.	3	-4	.	.	.	.
COc1ccc(-n2nc3c(N4CCC(C(=O)N5CCC(C)CC5)CC4)nnc(C)c3c2C)cc1	79*	-2	99*	64*	0	.	72*	81*
Cc1ccccc1Nc1nc(-c2sc(NC(=O)c3ccccc3)nc2C)cs1	1	.	.	.	7	.	.	.
COc1ccc(N(CC(=O)NCCSCc2ccccc2C)S(=O)(=O)c2ccccc2)cc1	-1	-1	-2	-2	1	i	.	.
COc1ccc(/C=C2\SC(=N)N(c3nccs3)C2=O)cc1OC	7	2	1	6	0	i	.	.
COC(=O)c1cc(NC(=O)c2ccc(OC)cc2)c(=O)oc1C	2	2	1	1	5	i	.	.
Nc1c(C(=O)Nc2ccc(Br)cc2)sc2nc(-c3ccco3)ccc12	24*	-16	9	34	2	i	35*	44*
O=C(CN1C(=O)S/C(=C/c2ccc(N3CCOCC3)cc2)C1=O)N1CCOCC1	40*	2	15	11	9	.	61*	73*
Oc1[nH]c2ccccc2c1/C=N/c1nccs1	36*	-3	18	15	2	i	35*	45*
CCCCn1c(=O)[nH]c(=O)c2c1nc(-c1ccc(C)c([N+](=O)[O-])c1)n2CC	0	1	1	-10	6	i	.	.
Cn1cc(/C=C2/SC(=O)N(CC(=O)Nc3ccc4c(c3)OCO4)C2=O)c2ccccc21	2	2	8	10	1	i	.	.
CCCC1=[N+](CC(=O)c2ccccc2)CCn2cccc21	86*	-4	-3	-8	1	i	8	14
COc1cc(N2N=C(c3ccccc3)CC2c2ccccc2)c(C=O)cc1C=O (configuration not stated)	-6	5	-4	-2	-4	i	.	.
Cc1ccc(CC(=O)CCc2ccccc2)cc1	34*	1	3	-1	-3	i	5	5
Cn1c(=NN=Cc2ccccc2OCCO)sc2ccccc21	.	.	-4	-1	.	i	.	.
CC(C)NC(=O)/C(C#N)=C\c1ccc(N(C)C)o1	153*	-24	188	117	6	.	177*	170*
O=C(Nc1nnc(-c2ccncc2)o1)C1CCCCC1	-4	2	4	-6	0	i	.	.
CC[n+]1c(/C=C/C=C/N(C(C)=O)c2ccccc2)sc2ccccc21	64*	-61	-42	-86	9	.	68*	74*
Cc1cc(C)n2nc(SCC(=O)Nc3ccc(S(=O)(=O)N(C)C)cc3)nc2n1	.	0	5	2	-2	i	.	.
Cn1cc(C(=O)N/N=C/c2c(O)ccc3ccccc23)ccc1=O	57*	-7	21	14	15	i	70*	54*
CC(CC1C(C#N)=C(N)SC(N)=C1C#N)c1ccccc1 (configuration not stated)	60*	-1	74	58*	6	.	29*	38*
CCC(CC)C(=O)Nc1cccc(C(=O)Nc2ccc3c(c2)OCO3)c1	-3	-4	0	-6	3	i	.	.
Cn1cccc1/C=N/NC(=O)c1cc(-c2cccs2)nc2ccccc12	-3	1	-1	3	5	i	.	.
SMILES	TPT1 inhibitor	IDE cell activ	HNF4A DNA FP	CSN deneddyl inh	IDE inh	Rpn11 inh	TPT1 inh confirm	RNase T1 inh
C=CCn1c(C)csc1=Nc1ccc(C(C)=O)cc1	-7	2	0	-3	3	i	.	.
COc1cccc(NC(=S)NN2C(C)CCCC2C)c1 (configuration not stated)	-2	4	-4	-2	3	i	.	.
CN1CCc2c(sc3nc(SCC(=O)NCc4ccco4)n(-c4ccccc4)c(=O)c23)C1	30*	-3	32	17	5	.	38*	51*
COc1cccc(/C=N/Nc2ccc([N+](=O)[O-])cc2)c1O	37*	1	12	3	2	i	57*	68*
O=C(O)c1ccc(N=Cc2c(O)ccc3ccccc23)cc1	-1	3	12	-1	-1	i	.	.
COC(=O)c1cc(Br)c(=O)n(CCc2ccc(O)cc2)c1	-2	1	1	4	3	i	.	.
COc1cc(/C=C(\C#N)C(=O)Nc2ccccn2)ccc1O	34*	-18	10	12	4	i	57*	63*
COc1ccc(CCn2c(N)c(C#N)c3nc4ccccc4nc32)cc1OC	17	2	0	1	11	i	.	.
Cn1cc(/C=C/C(=O)c2ccccc2)c2ccccc21	34*	-2	16	1	-2	i	38*	45*
COc1ccccc1N/C=C/c1onc(C)c1[N+](=O)[O-]	113*	0	69*	20	5	i	97*	105*
COc1nc(-c2ccccc2)ccc1-c1noc(-c2ccccc2)n1	-1	5	6	8	2	i	.	.
CN(c1cccc(NS(=O)(=O)c2ccccc2)c1)S(C)(=O)=O	2	-3	-1	-2	-1	i	.	.
COc1cccc(C2=CC(c3ccc(N(C)C)cc3)n3ncnc3N2)c1 (configuration not stated)	38*	.	.	.	18*	.	34*	43*
Cc1ccc(OCC(=O)NNC(=O)CCc2ccccc2)cc1	3	7	3	4	0	i	.	.
COc1ccc(N=Cc2c(O)ccc3ccccc23)cc1	112*	3	72*	51*	3	.	90*	110*
O=C(NC1CCCCCC1)C1c2ccccc2C(=O)N1Cc1ccco1 (configuration not stated)	-4	3	1	0	1	i	.	.
